The subject of experiment [1] is Rattus norvegicus. Description: Antihypertensive activity in spontaneously hypertensive rats (SHR) at 5 mg/kg dose (po) after 6 h. Format: functional. Summed up:
(§1)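 Spontaneously hypertensive rats given 5 mg/kg orally; blood pressure measured, with percentage reduction determined at 1 and 6 h after dosing.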

The target in experiment [2] is T1, Adrenergic receptor alpha-1 (Rattus norvegicus, UniProt P15823+P23944+P43140).
T1 sequence (P15823 whole entry): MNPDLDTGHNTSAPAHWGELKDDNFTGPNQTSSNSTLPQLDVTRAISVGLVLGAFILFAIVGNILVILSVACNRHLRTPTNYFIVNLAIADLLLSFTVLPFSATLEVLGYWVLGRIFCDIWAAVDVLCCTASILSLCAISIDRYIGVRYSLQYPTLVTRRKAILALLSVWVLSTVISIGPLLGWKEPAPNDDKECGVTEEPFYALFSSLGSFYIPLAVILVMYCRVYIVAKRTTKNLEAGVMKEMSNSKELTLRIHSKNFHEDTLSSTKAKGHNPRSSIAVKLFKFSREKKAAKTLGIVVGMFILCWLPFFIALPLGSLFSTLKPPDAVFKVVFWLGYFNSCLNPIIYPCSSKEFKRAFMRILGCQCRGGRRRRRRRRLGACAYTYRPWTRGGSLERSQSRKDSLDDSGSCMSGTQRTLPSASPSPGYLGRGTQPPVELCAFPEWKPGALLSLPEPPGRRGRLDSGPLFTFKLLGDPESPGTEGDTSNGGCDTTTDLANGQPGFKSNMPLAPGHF
T1 sequence (P23944 whole entry): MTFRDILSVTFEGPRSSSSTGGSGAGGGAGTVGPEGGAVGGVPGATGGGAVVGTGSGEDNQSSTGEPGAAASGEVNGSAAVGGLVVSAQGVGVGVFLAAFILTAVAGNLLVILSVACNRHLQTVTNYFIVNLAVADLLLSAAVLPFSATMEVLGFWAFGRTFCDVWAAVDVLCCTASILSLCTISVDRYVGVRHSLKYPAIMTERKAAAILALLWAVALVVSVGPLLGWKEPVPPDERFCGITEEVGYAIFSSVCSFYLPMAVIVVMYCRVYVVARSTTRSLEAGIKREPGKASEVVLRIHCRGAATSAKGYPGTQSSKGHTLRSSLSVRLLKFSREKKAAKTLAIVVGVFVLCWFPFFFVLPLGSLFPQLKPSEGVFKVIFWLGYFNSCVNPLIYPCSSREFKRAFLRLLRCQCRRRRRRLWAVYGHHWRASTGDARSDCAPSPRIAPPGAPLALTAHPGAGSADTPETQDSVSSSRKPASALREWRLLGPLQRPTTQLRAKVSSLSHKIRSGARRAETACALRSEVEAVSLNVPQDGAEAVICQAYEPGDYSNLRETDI
T1 sequence (P43140 whole entry): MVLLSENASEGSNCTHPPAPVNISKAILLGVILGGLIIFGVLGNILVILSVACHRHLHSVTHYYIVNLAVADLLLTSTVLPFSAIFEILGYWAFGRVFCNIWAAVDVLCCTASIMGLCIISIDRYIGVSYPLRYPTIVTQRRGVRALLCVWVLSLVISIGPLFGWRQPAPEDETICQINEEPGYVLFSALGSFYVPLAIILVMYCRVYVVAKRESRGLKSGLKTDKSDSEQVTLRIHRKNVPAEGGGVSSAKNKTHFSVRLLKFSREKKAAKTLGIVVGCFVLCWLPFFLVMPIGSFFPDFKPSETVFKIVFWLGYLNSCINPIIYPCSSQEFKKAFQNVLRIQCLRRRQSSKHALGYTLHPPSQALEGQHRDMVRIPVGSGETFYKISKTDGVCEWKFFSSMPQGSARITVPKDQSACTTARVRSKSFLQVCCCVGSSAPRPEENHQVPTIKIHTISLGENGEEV
In words: Binding affinity for alpha-1 adrenergic receptor by displacement of [3H]-prazosin from rat brain homogenate preparation. Type of experiment: tissue-based. In general terms: Displacement assays read how much labelled ligand stays bound in the presence of the test substance.

The target in experiment [3] is T2, Adrenergic receptor alpha-2 (Rattus norvegicus) (UniProt P22086+P19328+P22909). In words: Binding affinity for alpha-2 adrenergic receptor by displacement of [3H]clonidine at 10e-6 M from rat brain homogenate preparation. Type of experiment: tissue-based. Summed up:
(§2)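 Rat brain homogenate; percentage displacement of [3H]clonidine by test agent at 10⁻⁶ M; NA denotes under 50%. Mean ± SEM of at least three separate experiments, each in triplicate.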

Experiment [4] deals with Rattus norvegicus. In words: Antihypertensive activity in spontaneously hypertensive rats (SHR) at 5 mg/kg dose (po) after 1 h. Format: functional. Summed up:
as §1

Experiment [5] is filed under the species Oryctolagus cuniculus. In words: Concentration producing a 40% increase in [3H]- overflow in rabbit pulmonary artery (Functional alpha-antagonist activity)d; NA= indicates no activity at 10e-5 M.
Experiment [6] is filed under the species Oryctolagus cuniculus. In words: Concentration producing a 40% reduction in contractile response in rabbit pulmonary artery (Functional alpha-antagonist activity).
The species named for experiment [7] is Oryctolagus cuniculus. Description: Concentration producing a 40% increase in [3H]- overflow in rabbit pulmonary artery (Functional alpha-antagonist activity).
Experiment [8] is filed under the species Oryctolagus cuniculus. In words: Concentration producing a 40% increase in [3H]- overflow in rabbit pulmonary artery (Functional alpha-antagonist activity); EC40-pre NA=indicates no activity at 10e-5 M.
Experiment [9] is filed under the species Oryctolagus cuniculus. In words: Concentration producing a 40% reduction in contractile response in rabbit pulmonary artery (Functional alpha-antagonist activity); EC40-post.
The species named for experiment [10] is Oryctolagus cuniculus. In words: Concentration producing a 40% increase in [3H]- overflow in rabbit pulmonary artery (Functional alpha-antagonist activity);EC40-pre, NA=indicates no activity at 10e-5 M.
The target in experiment [11] is T2, Adrenergic receptor alpha-2 (Rattus norvegicus). In words: Binding affinity for alpha-2 adrenergic receptor by displacement of [3H]clonidine at 10e-6 M from rat brain homogenate preparation; NA=indicates less than 50%. Format: tissue-based. Summed up: as §2
Experiment [12] has the same target. In words: Binding affinity for alpha-2 adrenergic receptor by displacement of [3H]clonidine at 10e-6 M from rat brain homogenate preparation; indicates less than 50%. Format: tissue-based. Summed up:
as §2

Activity calls are given as the source filed them. No cut-off for these calls is given here. Bounds are passed on as bounds.

The values below come from ChEMBL document CHEMBL1124050, “2,4-Diamino-6,7-dimethoxyquinazolines. 4. 2-[4-(substituted oxyethoxy) piperidino] derivatives as alpha 1-adrenoceptor antagonists and antihypertensive agents” (J Med Chem, 1988).

One may read the Ki as the equilibrium dissociation constant of an inhibitor or competing ligand from its target. The low end stands for a stronger hold on the target, the high end for a looser hold on the target. In the case of `CCOC(C)COC1CCN(c2nc(N)c3cc(OC)c(OC)cc3n2)CC1` (stereo unspecified), the results for the Reduction in the experiment on Rattus norvegicus [1] and in the experiment with Rattus norvegicus [4] were 20% and 43%, respectively. The Ki in [2] is reported as 0.99 nM. The Displacement in experiment [3] worked out at 74.3%.

As for `CCOC(C)(COC1CCN(c2nc(N)c3cc(OC)c(OC)cc3n2)CC1)c1ccccc1` (stereo unspecified), the Reduction in the experiment with Rattus norvegicus [1] came out at 13%; in the experiment with Rattus norvegicus [4], 20%. The Ki in [2] was found to be 0.15 nM. The EC40 entry in the experiment filed under Oryctolagus cuniculus [5] is “inactive”. In the experiment filed under Oryctolagus cuniculus [6], this compound showed an EC40 of 15 nM. In addition, the Displacement in experiment [3] stood at 97.5%.

As to `COc1cc2nc(N3CCC(OCC(C)OC)CC3)nc(N)c2cc1OC` (stereo unspecified), the Reduction in the experiment on Rattus norvegicus [1] was 16%; in the experiment on Rattus norvegicus [4] it was 34%. In experiment [2], this compound showed a Ki of 1.41 nM. For the same compound, in experiment [3], the Displacement is 68.7%.

Turning to `COc1cc2nc(N3CCC(OCC(C)(O)c4ccccc4)CC3)nc(N)c2cc1OC` (stereo unspecified), the Reduction with Rattus norvegicus [1] is 20%; in the experiment on Rattus norvegicus [4], 23%. For the same compound, the Ki in experiment [2] is given as 0.62 nM. Also, the Displacement in experiment [3] was 97%.

For the compound `CCOC(COC1CCN(c2nc(N)c3cc(OC)c(OC)cc3n2)CC1)c1ccccc1` (stereo unspecified), the values for the Reduction with Rattus norvegicus [1] and in the experiment with Rattus norvegicus [4] were 12% and 16%, respectively. This compound also returned a Ki in experiment [2] of 0.52 nM. In experiment [3], this compound came in with a Displacement of 84.5%.

As to `COc1cc2nc(N3CCN(C(=O)c4ccco4)CC3)nc(N)c2cc1OC` [PRAZOSIN], the values for the Reduction in the experiment on Rattus norvegicus [1] and in the experiment on Rattus norvegicus [4] were 29% and 33%, respectively. Moreover, the EC40 in the experiment listed under Oryctolagus cuniculus [6] came out at 4.5 nM; in the experiment filed under Oryctolagus cuniculus [7] it was 1300 nM.

With `COc1cc2nc(N3CCC(OCC(C)O)CC3)nc(N)c2cc1OC` (stereo unspecified), the figures for the Reduction in the experiment on Rattus norvegicus [1] and with Rattus norvegicus [4] were 19% and 30%, respectively. In experiment [2], this compound returned an inhibition constant Ki of 3.52 nM. The compound also returned a Displacement in experiment [3] of 55%.

For `COc1cc2nc(N3CCC(OCCOC4CCCC4)CC3)nc(N)c2cc1OC`, the Reduction in the experiment on Rattus norvegicus [1] worked out at 11%; in the experiment with Rattus norvegicus [4] it was 20%.

Regarding `COc1cc2nc(N3CCC(OCCOC(C)C)CC3)nc(N)c2cc1OC`, the figures for the Reduction in the experiment with Rattus norvegicus [1] and in the experiment with Rattus norvegicus [4] were 15% and 26%, respectively. Further, the Ki in experiment [2] was 0.67 nM. The compound further displayed a Displacement in experiment [3] of 73.4%.

As for `CCCCOCCOC1CCN(c2nc(N)c3cc(OC)c(OC)cc3n2)CC1`, the results for the Reduction in the experiment on Rattus norvegicus [1] and in the experiment on Rattus norvegicus [4] were 20% and 27%, respectively. Further, in experiment [2], the Ki is 1.03 nM. In addition, the Displacement in experiment [3] amounted to 76%.

On to `COCCOC1CCN(c2nc(N)c3cc(OC)c(OC)cc3n2)CC1`, for which the values for the Reduction with Rattus norvegicus [1] and in the experiment with Rattus norvegicus [4] were 28% and 57%, respectively. In addition, the Ki in experiment [2] amounted to 2.12 nM. For the same compound, the Displacement in experiment [3] worked out at 53%.

On to `CCOCCOC1CCN(c2nc(N)c3cc(OC)c(OC)cc3n2)CC1`, for which the Reduction turned out to be 20% in the experiment on Rattus norvegicus [1] and 22% in the experiment on Rattus norvegicus [4]. This compound also had a Ki in experiment [2] of 1.81 nM. Besides, the EC40 entry in the experiment filed under Oryctolagus cuniculus [8] was “inactive”. Also, the Displacement in [3] came out at 65.3%. The same compound gave an EC40 in the experiment filed under Oryctolagus cuniculus [9] of 38 nM.

With `COc1cc2nc(N3CCC(OCCOc4ccccc4)CC3)nc(N)c2cc1OC`, the Reduction turned out to be 18% in the experiment on Rattus norvegicus [1] and 26% with Rattus norvegicus [4]. In [2], this compound displayed a Ki of 0.48 nM. In the experiment filed under Oryctolagus cuniculus [10], the EC40 result was “inactive”. The compound further came in with a Displacement in experiment [3] of 79.3%. In addition, the EC40 in the experiment filed under Oryctolagus cuniculus [9] was found to be 44 nM.

`COc1cc2nc(N3CCC(OCC(O)c4ccccc4)CC3)nc(N)c2cc1OC` (stereo unspecified): the Reduction in the experiment with Rattus norvegicus [1] is 16%; with Rattus norvegicus [4], 26%. Further, the Ki in experiment [2] was determined as 0.15 nM. The compound further showed a Displacement in [3] of 91%.

`COc1cc2nc(N3CCC(OCC(C)(C)OC)CC3)nc(N)c2cc1OC`: the Reduction is on record as 9% with Rattus norvegicus [1] and 20% with Rattus norvegicus [4]. Besides, the Ki in experiment [2] was 1.14 nM. The Displacement in [3] is 75.7%.

For the compound `COc1cc2nc(N3CCC(OCCO)CC3)nc(N)c2cc1OC`, the Reduction in the experiment with Rattus norvegicus [1] stood at 10%; in the experiment with Rattus norvegicus [4], 8%. The same compound showed a Ki in experiment [2] of 2.2 nM. The Displacement in [11] is < 50%.

For the compound `CCOCC(OC1CCN(c2nc(N)c3cc(OC)c(OC)cc3n2)CC1)c1ccccc1` (stereo unspecified), the Reduction is recorded as 19% in the experiment on Rattus norvegicus [1] and 24% in the experiment with Rattus norvegicus [4]. Besides, the Ki in experiment [2] was 10 nM. Also, in experiment [12], the Displacement was < 50%.

In the case of `COc1cc2nc(N3CCC(OCC(C)(C)O)CC3)nc(N)c2cc1OC`, the Reduction in the experiment with Rattus norvegicus [1] turned out to be 22%; in the experiment on Rattus norvegicus [4], 40%. Also, the Ki in experiment [2] was 1.28 nM. In [3], this compound registered a Displacement of 61.7%.
